# Bioassay records deposited in PubChem by several laboratories.
# Calb FLC = C. albicans growth inhibition with fluconazole, primary screen, CaCi-2 strain, Alamar Blue fluorescence | C. albicans CaCi-2 (fluconazole-resistant clinical isolate) + fluconazole, 48 h | growth inhibition, % (concentration not given with the values) | hit rate 0.57% among 300,000 | AID 1979, 2009;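 active = growth inhibition above about 58% in most replicates, limit read from the data, passing the limit was not always enough; inconclusive = exactly half the replicates above a set limit; inactive = most replicates below a set limit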;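 note: all wells also contain fluconazole at 8 µg/ml as a sub-toxic cotreatment; 0% = median of DMSO wells and 100% = median of geldanamycin control wells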
# NALP3 yeast inh = NALP3 inflammasome inhibitors in reconstituted yeast, primary screen, luminescence, uHTS | Yeast reconstituted NLRP3/ASC/caspase-1, beta-gal luminescence, 24 h | inhibition, % at 10 µM | hit rate 0.39% among 330,000;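 active = inhibition of 50% or more; inactive = inhibition below 50%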;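 note: plate controls were induced DMSO wells for no effect and uninduced yeast grown without galactose for full effect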
# NALP1 yeast inh = NALP1 inflammasome inhibitors in reconstituted yeast, colorimetric, S. cerevisiae, triplicate retest. S. cerevisiae NALP1/ASC/caspase-1 growth, X-gal OD620, 72 h. inhibition, % at 10 µM. hit rate 0.61% among 280,000. AID 2071, 2009; in the data active = inhibition mostly above about 24%, no sharp cut-off; inactive = mostly below about 32%
# Lmaj promast = Leishmania major promastigote growth inhibition, primary screen; inhibition, % at 10 µM; hit rate 9% among 200,000; Leishmania major promastigotes, resazurin fluorescence viability;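 note: promastigotes grown with compound for 44 hours at 28 °C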
# T cruzi inh = inhibitors of intracellular T. cruzi growth, primary screen, luminescence, NIH3T3 host cells | AID 1885, 2009 | T. cruzi beta-gal in NIH3T3, 90 h | hit rate 1.4% among 300,000 | inhibition, % (test concentration not listed);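 active = mean inhibition across valid replicates above about 55%, limit read from the data; inconclusive = mean below that limit but half or more replicates reach it; inactive = mean below it, under half of replicates reach it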;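 note: signal also drops with host cell toxicity which is not excluded here; 0% = plate median of DMSO wells and 100% = zero luminescence signal; higher percent means less beta-gal luminescence so fewer parasites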
#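 Read-out: Parasite load inhibition, % | Test system: Mouse NIH/3T3 fibroblasts infected with β-gal-expressing T. cruzi Tulahuen C4 | Amount: 5,000 cells/well | Medium: DMEM, 2% fetal bovine serum | Signal: GalScreen β-gal luminescence, detergent lysis, 60 min | Timing: 3 h attach, ≥90 h co-culture | Also added: Tulahuen C4 trypomastigotes, 5000/well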
# PolyA inh = polyadenylation inhibitors in yeast reporter cells, primary screen, luminescence, S. cerevisiae. hit rate 0.02% among 300,000. AID 1875, 2009. S. cerevisiae SKY197-pL101 polyadenylation reporter, beta-gal luminescence; efflux-impaired pdr1/pdr3 knockout yeast; score 100 = 6 SD above DMSO. activity score, % at 12 µM;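 active = lowest replicate activity score at least 50, where 100 means six control SD above control mean; inconclusive = lowest score under 50 but half or more replicates reach 50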;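 note: yeast exposed to compound for 9 h at 30 °C; higher score means more reporter readthrough which indicates perturbed polyadenylation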
# NALP3 confirm = NALP3 inhibitors retested in yeast, confirmation, luminescence, single concentration; AID 435006, 2010; hit rate 81% among 1,300; yeast expressing human NALP3; shares compounds with NALP3 yeast inh; inhibition, % at 10 µM; in the data active = inhibition above about 48%
# Casp1-ASC yeast = CASP1-PYCARD signaling inhibition in yeast, confirmatory test, counterassay for NLRP3 inhibitor program, one-dose; shares compounds with NALP3 yeast inh; yeast expressing Caspase-1-ASC, luminescence counter screen; inhibition, % at 10 µM; hit rate 66% among 1,000
# NALP3 yeast rt = NALP3 inhibitors in yeast, repeat test, confirmation, luminescence, single concentration, retest. yeast expressing human NALP3, luminescence read-out. inhibition, % at 10 µM. hit rate 53% among 1,000. shares compounds with NALP3 yeast inh. AID 488794, 2010
# * marks the source's active call; other numbers are inactive results; ? = inconclusive; . = no result given. The entries come from a sample that favours hits as a whole. Cut-off read from the data, not from the text of the source, unless noted: active = inhibition above about 50%; inactive = the rest.
SMILES,Calb FLC,NALP3 yeast inh,NALP1 yeast inh,Lmaj promast,T cruzi inh,PolyA inh,NALP3 confirm,Casp1-ASC yeast,NALP3 yeast rt
Cc1ccccc1OCC(=O)Nc1nc(-c2ccncc2)cs1,.,1,.,.,.,.,.,.,.
CCOC(=O)c1cnn(-c2cccc(Cl)c2)c1N,-23,56*,18,4,-3,-3,73*,53*,32
O=C(Nc1cc(S(=O)(=O)N2CCOCC2)ccc1Cl)C1CCC1,-1,5,.,.,0,13,.,.,.
CCCOc1ccc2c3c(c(=O)oc2c1)CCCC3,-8,55*,7,2,24,-55,63*,78*,64*
CCc1cccc(NC(=O)c2cnn(-c3ccccc3)c2C)c1,-14,59*,15,.,7,-6,67*,57*,67*
Cn1c(CCN2CCCCC2)nc2cc(NS(=O)(=O)c3ccc(Cl)cc3)ccc21,-9,1,-12,.,6,-4,.,.,.
COc1ccc(C(=O)NCCCNC(=O)c2cccnc2)cc1OC,-4,9,-25,.,3,?,.,.,.
Nc1nc(-c2cc(-c3ccccc3)no2)cs1,-32,56*,-4,.,1,5,75*,64*,61*
COc1ccc(NC(=O)c2cc3ccccc3o2)cc1,-2,55*,5,-7,11,-19,79*,66*,61*
O=C(C[n+]1ccccc1)N/N=C/c1cc(Br)cc(Br)c1O,14,78*,34,.,-12,-67,53*,87*,77*
COc1ccccc1-c1ccc(SCc2ccc(C)cc2)nn1,3,54*,-6,-3,1,-14,59*,52*,55*
COc1ccc(C(=O)NNC(=S)NC(=O)c2cccs2)cc1,?,56*,-12,.,8,-11,71*,27,44
COc1ccccc1CNC(=O)C1CCC(=O)N(CCCc2ccccc2)C1 (stereo unspecified),-12,5,-3,.,-1,-11,.,.,.
O=C(/C=C/c1ccc([N+](=O)[O-])cc1)OCC(=O)N1CCCC1,.,8,.,.,.,.,.,.,.
Cn1cc(/C(Cc2ccccc2)=N\O)c2ccccc21,0,56*,25,12,5,-32,68*,37,42
CC[C@@]1(C(=O)OC)N[C@H](CN(C)S(=O)(=O)c2ccc(OC(F)(F)F)cc2)[C@@H]2C(=O)N(C)C(=O)[C@@H]21,.,-2,.,.,.,.,.,.,.
Cc1cccc(NCc2cc(Cl)cc(Cl)c2O)n1,3,53*,8,11,-1,-18,51*,57*,56*
N#Cc1nc(COc2ccccc2)oc1N1CCCC1,3,75*,15,15,7,4,49*,79*,64*
CC(C)/C=C(/C(=O)c1ccc(Cl)cc1Cl)n1cncn1,-8,16,9,.,26,-11,.,.,.
O=C(CNC(=O)c1ccccc1Br)N/N=C\c1cc([N+](=O)[O-])cc(Br)c1O,-14,51*,-6,.,1,-41,37,23,35
O=C(Nc1cccc(Cl)c1)C1CCCCC1,.,50*,.,.,.,.,55*,38,38
O=C1CNC(=S)N1c1nc2ccccc2s1,61,54*,.,.,1,?,62*,54*,59*
CN(C)CCCN(C(=O)c1sc2ccccc2c1Cl)c1nc2c(F)cccc2s1,10,5,12,-3,39,-2,.,.,.
C=CCOc1ccccc1C(=O)/C=C1/C(=O)Nc2ccccc21,-14,59*,-23,.,1,-5,75*,53*,59*
O=C1c2ccsc2SCCN1Cc1ccc(Cl)cc1,-9,79*,-5,1,12,-18,83*,88*,80*
SMILES,Calb FLC,NALP3 yeast inh,NALP1 yeast inh,Lmaj promast,T cruzi inh,PolyA inh,NALP3 confirm,Casp1-ASC yeast,NALP3 yeast rt
O=C(Nc1csc(Cl)c1)c1ccccc1,2,80*,.,.,-12,19,81*,86*,79*
O=C(OCC(=O)c1c[nH]c2ccccc12)c1ccc([N+](=O)[O-])s1,6,84*,-2,100*,61*,-105,91*,86*,92*
COC(=O)C1CCN(C(=O)COC(=O)CSc2ccc(C(N)=O)cc2[N+](=O)[O-])CC1,-3,12,.,.,-5,-5,.,.,.
CC1=C/C(=N\OS(=O)(=O)c2ccccc2)C(C)=CC1=O,.,50,31,100*,.,.,39,.,.
O=C(CN1CCc2[nH]c3ccccc3c2C1)N1CCCCC1,3,2,-2,-9,3,13,.,.,.
Cc1ccc(S(=O)(=O)NCC(=O)OCC(=O)NC(=O)NC2CCCC2)cc1,-20,15,-2,6,-5,-11,.,.,.
Cc1cc(C)nc(SCC(=O)Nc2nonc2N)n1,2,3,33,4,-7,30,.,.,.
Cc1ccc(NC(=O)CSCC(=O)Nc2cc(Cl)ccc2N2CCN(C)CC2)cc1,-18,3,.,.,26,12,.,.,.
O=C(Nc1ccc2c(c1)OCO2)c1cccc(Cl)c1,-11,56*,-12,16,-6,18,58*,62*,61*
CC(=O)c1cnc2nc(SCc3ccc(Cl)cc3)nn2c1C,1,53*,-12,.,11,-18,71*,64*,50*
COc1ccc2[nH]c(=O)c(CN(C(=O)c3cccnc3)c3ccc(C)c(C)c3)cc2c1,8,-6,1,.,-4,8,.,.,.
CCN1CCN(c2nc(N)c([N+](=O)[O-])c(Nc3ccc(C)cc3)n2)CC1,7,14,29,32,42,-11,.,.,.
CN1CCN(c2cc(-c3ccccc3)nc3cc(-c4ccc(F)cc4)nn23)CC1,7,52*,5,100*,35,-5,63*,68*,66*
O=c1oc(-c2cccs2)nc2sc3c(c12)CCCC3,13,15,-2,1,-3,-11,.,.,.
CN1CCN(c2oc(COc3ccc(-c4ccccc4)cc3)nc2C#N)CC1,14,60*,33,10,77*,-18,50*,76*,65*
Cc1csc(N(C(=O)c2ccc(S(=O)(=O)N(C)C)cc2)c2ccccc2)n1,7,7,4,-3,7,20,.,.,.
NCCc1nnc(SCC(=O)Nc2cccc(Cl)c2)o1,.,52*,17,.,-12,-31,75*,57*,68*
COCCn1c(=O)sc2ccccc2c1=O,2,-7,-23,-2,26,9,.,.,.
C[C@H](CO)N1C[C@H](C)[C@@H](CN(C)Cc2ccc(-c3ccccc3)cc2)Oc2c(NC(=O)Nc3ccc(C(F)(F)F)cc3)cccc2C1=O,.,15,.,.,.,.,.,.,.
O=C(c1ccc(OC2CCN(Cc3ccccn3)CC2)cc1)N1CCCC(O)C1 (stereo unspecified),-5,2,2,-4,-16,-4,.,.,.
Cc1ccc(C2(CC(=O)N3CCCC3)CCOC(C(C)C)C2)cc1 (stereo unspecified),7,11,20,13,0,-8,.,.,.
